Blank lines part the entries; values can stand above or below the compound they belong to.
What was measured:
MKN-28 [1] = test: Antitumor activity against human MKN28 cell line xenografted in nude athymic mouse at 1 mg/kg, po measured as tumor volume inhibition relative to control; assay type: functional
In short: (§1)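 Tumour fragments implanted on both flanks of nude athymic mice at day 0. Dosing iv or po started when tumours were just palpable (day 3-4). Tumour volume inhibition (%) is treated over control, 20 days after last treatment.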

MKN-28 [2] = test: Antitumor activity against human MKN28 cell line xenografted in nude athymic mouse at 2 mg/kg, po measured as log10 of cell kill to reach 1000 mm3 tumor volume; assay type: functional
MKN-28 [3] = test: Antitumor activity against human MKN28 cell line xenografted in nude athymic mouse at 4 mg/kg, po measured as body weight loss; assay type: functional
Mus musculus [4] = test: Toxicity in nude athymic mouse at 4 mg/kg, po; assay type: organism-based; design: dose 4 mg/kg, route oral; conditions: in vivo
MKN-28 [5] = test: Antitumor activity against human MKN28 cell line xenografted in nude athymic mouse at 1 mg/kg, po measured as log10 of cell kill to reach 1000 mm3 tumor volume; assay type: functional
MKN-28 [6] = test: Antitumor activity against human MKN28 cell line xenografted in nude athymic mouse at 1 mg/kg, po measured as body weight loss; assay type: functional
Mus musculus [7] = test: Toxicity in nude athymic mouse at 2 mg/kg, po; assay type: organism-based; design: dose 2 mg/kg, route oral; conditions: in vivo
MKN-28 [8] = test: Antitumor activity against human MKN28 cell line xenografted in nude athymic mouse at 2 mg/kg, po measured as tumor volume inhibition relative to control; assay type: functional; in short: as §1
MKN-28 [9] = test: Antitumor activity against human MKN28 cell line xenografted in nude athymic mouse at 4 mg/kg, po measured as log10 of cell kill to reach 1000 mm3 tumor volume; assay type: functional
MKN-28 [10] = test: Antitumor activity against human MKN28 cell line xenografted in nude athymic mouse at 4 mg/kg, po measured as tumor volume inhibition relative to control; assay type: functional; in short: as §1
NCI-H460 = test: Inhibition of human H460 cell growth; assay type: functional, cell-based
In short: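 H460 cells grown in RPMI-1640 with 10% FCS, seeded in duplicate in log phase. Drug from DMSO stock added 24 h after seeding for 1 h exposure. Cells counted 72 h later by Coulter counter. IC50 is the concentration giving 50% growth decrease versus untreated control; mean ± SD of at least three experiments.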

MKN-28 [11] = test: Antitumor activity against human MKN28 cell line xenografted in nude athymic mouse at 2 mg/kg, po measured as body weight loss; assay type: functional
Mus musculus [12] = test: Toxicity in nude athymic mouse at 1 mg/kg, po; assay type: organism-based; design: dose 1 mg/kg, route oral; conditions: in vivo
[13] = biological target: T1, DNA topoisomerase 1 (Homo sapiens) (UniProt P11387); test: Activity against human Top1-mediated DNA cleavage after 10 mins; assay type: functional
T1 sequence (whole entry): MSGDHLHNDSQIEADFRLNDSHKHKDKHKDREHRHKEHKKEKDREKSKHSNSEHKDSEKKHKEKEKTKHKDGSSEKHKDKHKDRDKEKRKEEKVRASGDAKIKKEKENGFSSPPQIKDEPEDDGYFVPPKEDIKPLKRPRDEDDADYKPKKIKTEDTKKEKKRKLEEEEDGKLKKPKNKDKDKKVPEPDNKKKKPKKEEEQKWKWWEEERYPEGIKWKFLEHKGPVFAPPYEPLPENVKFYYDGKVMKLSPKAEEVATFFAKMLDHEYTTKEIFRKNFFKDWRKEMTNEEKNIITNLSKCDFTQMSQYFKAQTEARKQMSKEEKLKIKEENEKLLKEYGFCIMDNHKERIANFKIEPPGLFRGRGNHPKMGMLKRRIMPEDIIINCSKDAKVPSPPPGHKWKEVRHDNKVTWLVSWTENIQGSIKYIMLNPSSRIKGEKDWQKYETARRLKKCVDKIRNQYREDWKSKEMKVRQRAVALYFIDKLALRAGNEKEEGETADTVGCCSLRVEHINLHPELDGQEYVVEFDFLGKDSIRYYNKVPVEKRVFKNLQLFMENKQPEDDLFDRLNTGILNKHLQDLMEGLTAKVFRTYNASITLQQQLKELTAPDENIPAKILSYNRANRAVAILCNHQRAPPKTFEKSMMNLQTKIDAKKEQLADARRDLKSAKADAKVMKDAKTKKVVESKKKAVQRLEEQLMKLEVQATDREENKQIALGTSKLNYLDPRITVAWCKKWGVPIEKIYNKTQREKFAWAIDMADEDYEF
In short: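 Purified full-length human recombinant top1 from GST-tagged yeast expression (640 ng per reaction), 3′-end-labelled 751-bp SV40 DNA fragment, pH 7.6 Tris buffer with 150 mM KCl, 5 mM MgCl2. 30 min at 37 °C, then 0.6 M NaCl added to reverse cleavage. Cleavage bands on denaturing gel quantified by phosphorimaging as cleaved/uncleaved radioactivity ratio, relative to 30 min level (100%).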

MKN-28 [14] = test: Antitumor activity against human MKN28 cell line xenografted in nude athymic mouse at 9 mg/kg, po measured as log10 of cell kill to reach 1000 mm3 tumor volume; assay type: functional
MKN-28 [15] = test: Antitumor activity against human MKN28 cell line xenografted in nude athymic mouse at 5 mg/kg, po measured as tumor volume inhibition relative to control; assay type: functional
In short: (§2)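 MKN-28 human gastric carcinoma tumor fragments inoculated on both flanks of nude athymic mice at day 0. Oral dosing began when tumors were just palpable (day 3-4). Read-out was tumor volume inhibition (%) of treated over control animals, 20 days after the last treatment. Groups of 4 mice.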

MKN-28 [16] = test: Antitumor activity against human MKN28 cell line xenografted in nude athymic mouse at 15 mg/kg, po measured as tumor volume inhibition relative to control; assay type: functional; in short: as §2
MKN-28 [17] = test: Antitumor activity against human MKN28 cell line xenografted in nude athymic mouse at 9 mg/kg, po measured as tumor volume inhibition relative to control; assay type: functional; in short: as §2
Mus musculus [18] = test: Toxicity in nude athymic mouse at 9 mg/kg, po; assay type: organism-based; design: dose 9 mg/kg, route oral; conditions: in vivo
In short: (§3)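 Nude athymic mice bearing MKN-28 human gastric carcinoma xenografts, from tumor fragments inoculated on both flanks at day 0. Oral treatment started when tumors were just palpable (day 3-4). Body weight loss (%) and toxicity were recorded per dose group, with toxicity given as a count over 4 mice.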

MKN-28 [19] = test: Antitumor activity against human MKN28 cell line xenografted in nude athymic mouse at 5 mg/kg, po measured as body weight loss; assay type: functional; in short: as §3
MKN-28 [20] = test: Antitumor activity against human MKN28 cell line xenografted in nude athymic mouse at 5 mg/kg, po measured as log10 of cell kill to reach 1000 mm3 tumor volume; assay type: functional
MKN-28 [21] = test: Antitumor activity against human MKN28 cell line xenografted in nude athymic mouse at 15 mg/kg, po measured as log10 of cell kill to reach 1000 mm3 tumor volume; assay type: functional
Mus musculus [22] = test: Toxicity in nude athymic mouse at 5 mg/kg, po; assay type: organism-based; design: dose 5 mg/kg, route oral; conditions: in vivo; in short: as §3
Mus musculus [23] = test: Toxicity in nude athymic mouse at 15 mg/kg, po; assay type: organism-based; design: dose 15 mg/kg, route oral; conditions: in vivo; in short: as §3
MKN-28 [24] = test: Antitumor activity against human MKN28 cell line xenografted in nude athymic mouse at 9 mg/kg, po measured as body weight loss; assay type: functional; in short: as §3
MKN-28 [25] = test: Antitumor activity against human MKN28 cell line xenografted in nude athymic mouse at 15 mg/kg, po measured as body weight loss; assay type: functional; in short: as §3
Mus musculus [26] = test: Toxicity in nude athymic mouse at 4 mg/kg, iv; assay type: organism-based; design: dose 4 mg/kg, route intravenous; conditions: in vivo
Mus musculus [27] = test: Toxicity in nude athymic mouse at 1 mg/kg, iv; assay type: organism-based; design: dose 1 mg/kg, route intravenous; conditions: in vivo

Structure (SMILES): CC[C@@]1(O)C(=O)OCc2c1cc1n(c2=O)Cc2c-1nc1ccccc1c2/C=N/CCCN(CCCCN(CCCNC(=O)OC(C)(C)C)C(=O)OC(C)(C)C)C(=O)OC(C)(C)C
inhibition in vivo at 1 mg/kg (MKN-28 [1]): 28%
Activity (MKN-28 [2]): 0.5
Activity (MKN-28 [3]): 7%
Activity (Mus musculus [4]): Non-toxic
Activity (MKN-28 [5]): 0.1
Activity (MKN-28 [6]): 5%
Activity (Mus musculus [7]): Non-toxic
inhibition in vivo at 2 mg/kg (MKN-28 [8]): 62%
Activity (MKN-28 [9]): 1
inhibition in vivo at 4 mg/kg (MKN-28 [10]): 72%
IC50 (NCI-H460): 0.029 µM
Activity (MKN-28 [11]): 1%
Activity (Mus musculus [12]): Non-toxic

Structure (SMILES): CC[C@@]1(O)C(=O)OCc2c1cc1n(c2=O)Cc2c-1nc1ccccc1c2CNCCCN(CCCCN(CCCNC(=O)OC(C)(C)C)C(=O)OC(C)(C)C)C(=O)OC(C)(C)C
IC50 (NCI-H460): 1.4 µM

Structure (SMILES): CC[C@@]1(O)C(=O)OCc2c1cc1n(c2=O)Cc2c-1nc1ccccc1c2/C=N\OCCCN
IC50 (NCI-H460): 1.77 µM

Structure (SMILES): CC[C@@]1(O)C(=O)OCc2c1cc1n(c2=O)Cc2c-1nc1ccccc1c2CNCCCNCCCCNCCCN
Activity [13]: 60%
IC50 (NCI-H460): 1.43 µM

Structure (SMILES): CC[C@@]1(O)C(=O)OCc2c1cc1n(c2=O)Cc2c-1nc1ccccc1c2CN(CCCN(CCCCN(CCCNC(=O)OC(C)(C)C)C(=O)OC(C)(C)C)C(=O)OC(C)(C)C)C(=O)OC(C)(C)C
IC50 (NCI-H460): 3.27 µM

Structure (SMILES): CC[C@@]1(O)C(=O)OCc2c1cc1n(c2=O)Cc2cc3c(CN(C)C)c(O)ccc3nc2-1 [TOPOTECAN]
Activity (MKN-28 [14]): 1.7
inhibition in vivo at 5 mg/kg (MKN-28 [15]): 80%
inhibition in vivo at 15 mg/kg (MKN-28 [16]): 98%
inhibition in vivo at 9 mg/kg (MKN-28 [17]): 91%
Activity (Mus musculus [18]): Non-toxic
Activity (MKN-28 [19]): 0%
Activity (MKN-28 [20]): 1.3
Activity (MKN-28 [21]): 2.1
Activity (Mus musculus [22]): Non-toxic
Activity (Mus musculus [23]): Non-toxic
Activity (MKN-28 [24]): 0%
Activity (MKN-28 [25]): 8%

Structure (SMILES): CC[C@@]1(O)C(=O)OCc2c1cc1n(c2=O)Cc2c-1nc1ccccc1c2/C=N\OCCN(CCCCNC(=O)OC(C)(C)C)C(=O)OC(C)(C)C
IC50 (NCI-H460): 1.15 µM

Structure (SMILES): CC[C@@]1(O)C(=O)OCc2c1cc1n(c2=O)Cc2c-1nc1ccccc1c2/C=N\OCCNCCCCNCCCN
Activity [13]: 60%
IC50 (NCI-H460): 1.07 µM

IC50 (NCI-H460): 0.08 µM
Structure (SMILES): CCc1c2c(nc3ccc(O)cc13)-c1cc3c(c(=O)n1C2)COC(=O)[C@]3(O)CC [7-ETHYL-10-HYDROXYCAMPTOTHECIN]

Structure (SMILES): CC[C@@]1(O)C(=O)OCc2c1cc1n(c2=O)Cc2c-1nc1ccccc1c2/C=N/CCCN(CCCCNC(=O)OC(C)(C)C)C(=O)OC(C)(C)C
Activity (Mus musculus [26]): Non-toxic
IC50 (NCI-H460): 0.015 µM
Activity (Mus musculus [27]): Non-toxic

Structure (SMILES): CC[C@@]1(O)C(=O)OCc2c1cc1n(c2=O)Cc2c-1nc1ccccc1c2/C=N\OCCCNC(=O)OC(C)(C)C
IC50 (NCI-H460): 0.3 µM

Structure (SMILES): CC[C@@]1(O)C(=O)OCc2c1cc1n(c2=O)Cc2c-1nc1ccccc1c2/C=N\OCCNCCCCN
Activity [13]: 60%
IC50 (NCI-H460): 1.16 µM

Structure (SMILES): CC[C@@]1(O)C(=O)OCc2c1cc1n(c2=O)Cc2c-1nc1ccccc1c2/C=N\OCCN(CCCCN(CCCNC(=O)OC(C)(C)C)C(=O)OC(C)(C)C)C(=O)OC(C)(C)C
IC50 (NCI-H460): 1.06 µM

Structure (SMILES): CC[C@@]1(O)C(=O)OCc2c1cc1n(c2=O)Cc2c-1nc1ccccc1c2/C=N\OCCNC(=O)OC(C)(C)C
IC50 (NCI-H460): 0.084 µM

Source: ChEMBL document CHEMBL1146009, “Synthesis and cytotoxic activity of polyamine analogues of camptothecin” (J Med Chem, 2006)
